In ChEMBL document CHEMBL4431339, “1,2,3-Triazoles as Amide Bioisosteres: Discovery of a New Class of Potent HIV-1 Vif Antagonists” (J Med Chem, 2016):
Active and inactive are the calls of the source. Unless noted, no cut-off for these calls is given here.

Columns and labels:
[1] = target: Virion infectivity factor (Human immunodeficiency virus type 1 group M subtype B (isolate NY5)(HIV-1)) (UniProt P12504); assay: Antagonist activity against HIV-1 Vif in human MT4 cells assessed as inhibition of viral infection at 50 uM measured after 16 hrs by cell-based assay; settings: Human immunodeficiency virus 1
In short: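 Antiviral activity was measured against wild-type HIV-1 in permissive MT-4 cells as a Vif-specificity counter-screen. RN-18 was the positive control, and cells cultured without inhibitor were the negative control. "No activity" means no inhibition at 50 µM.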

[2] = target: Virion infectivity factor (Human immunodeficiency virus type 1 group M subtype B (isolate NY5)(HIV-1)) (UniProt P12504); assay: Antagonist activity against HIV-1 GFP-tagged Vif in human HEK293FT cells co-expressing HA-tagged A3G assessed as upregulation of A3G levels at 50 uM measured after 16 hrs by immunoblotting method; assay type: cell-based; settings: Human immunodeficiency virus 1
In short: (§1)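 HEK293FT cells co-expressing HA-tagged A3G and either GFP-tagged Vif or Vif were incubated with or without compound (50 µM) for 16 h. Cell extracts were immunoblotted with anti-HA (A3G), anti-GFP (Vif) and anti-GAPDH antibodies. Untreated cells served as the comparison, and choline chloride was included as a negative control in the triazole series.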

[3] = target: Virion infectivity factor (Human immunodeficiency virus type 1 group M subtype B (isolate NY5)(HIV-1)) (UniProt P12504); assay: Antagonist activity against HIV-1 GFP-tagged Vif in human HEK293FT cells co-expressing HA-tagged A3G assessed as downregulation of Vif expression expression at 50 uM measured after 16 hrs by immunoblotting method; assay type: cell-based; settings: Human immunodeficiency virus 1; in short: as §1
[4] = target: Virion infectivity factor (Human immunodeficiency virus type 1 group M subtype B (isolate NY5)(HIV-1)) (UniProt P12504); assay: Antagonist activity against HIV-1 Vif in human H9 cells expressing A3G assessed as inhibition of viral replication by reverse transcriptase assay relative to vehicle-treated control; assay type: cell-based; settings: Human immunodeficiency virus 1
In short: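 Antiviral activity was measured against wild-type HIV-1 in non-permissive (A3G-expressing) H9 cells and reported as IC50. RN-18 was the positive control, and cells cultured without inhibitor were the negative control. Selected compounds were tested across doses, and MTS cell viability was checked in parallel at 50 µM.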

HeLa = assay: Cytotoxicity against human HeLa cells at 50 uM measured after 16 hrs by MTS assay relative to DMSO control; assay type: cell-based

Virion infectivity factor (Human immunodeficiency virus type 1 group M subtype B (isolate NY5)(HIV-1)), sequence (P12504 whole entry): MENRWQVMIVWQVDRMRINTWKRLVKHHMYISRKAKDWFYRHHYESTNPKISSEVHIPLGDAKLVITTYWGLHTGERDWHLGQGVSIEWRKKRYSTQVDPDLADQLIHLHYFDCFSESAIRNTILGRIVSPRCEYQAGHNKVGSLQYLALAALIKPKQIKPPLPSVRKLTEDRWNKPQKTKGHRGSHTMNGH

In the case of COc1ccc(Sc2ccccc2-c2cn(-c3cccc(OC)c3OC)nn2)cc1, the Activity [1] was “inactive”.
COc1ccccc1-n1cc(-c2ccccc2S(=O)(=O)c2ccc(N)cc2)nn1 was tested, and the Activity [2] was “Active”, the Activity [1] was “inactive” and the Activity [3] was “Active”.
For COc1ccc(-n2cc(-c3ccccc3S(=O)(=O)c3ccc(N)cc3)nn2)c(OC)c1, the Activity [1] was “inactive”.
With COc1ccc(-n2cc(-c3ccccc3Sc3ccc([N+](=O)[O-])cc3)nn2)c(OC)c1 the Activity [1] was “inactive”.
COc1cccc(OC)c1-n1cc(-c2ccccc2Sc2ccc(N)cc2)nn1 was tested, and the Activity [1] was “inactive”.
In the case of COc1cccc(-n2cc(-c3ccccc3S(=O)(=O)c3ccc(C(F)(F)F)cc3)nn2)c1OC, the Activity [1] was “inactive”.
COc1ccc(OC)c(-n2cc(-c3ccccc3S(=O)(=O)c3ccc(C(F)(F)F)cc3)nn2)c1 was tested, and the Activity [1] was “inactive”.
COc1ccc(OC)c(-n2cc(-c3ccccc3S(=O)(=O)c3ccc(C(=O)O)cc3)nn2)c1 was tested, and the Activity [2] was “Active”, the Activity [1] was “inactive” and the Activity [3] was “Active”.
COc1cccc(F)c1-n1cc(-c2ccccc2S(=O)(=O)c2ccc(C(=O)O)cc2)nn1 was tested, and the Activity [1] was “inactive”.
For COC(=O)c1ccc(Sc2ccccc2-c2cn(-c3ccccc3OC)nn2)cc1, the Activity [1] was “inactive”.
COc1cccc(-n2cc(-c3ccccc3Sc3ccc(N)cc3)nn2)c1OC was tested, and the Activity [1] was “inactive”.
In the case of COc1cccc(-n2cc(-c3ccccc3Sc3ccc(C(=O)O)cc3)nn2)c1OC, the Activity [1] was “inactive”.
In the case of COc1cccc(F)c1-n1cc(-c2ccccc2Sc2ccc(N)cc2)nn1, the Activity [1] was “inactive”.
COc1ccc(S(=O)(=O)c2ccccc2-c2cn(-c3ccccc3OC)nn2)cc1 was tested, and the Activity [1] was “inactive”.
For COC(=O)c1ccc(S(=O)(=O)c2ccccc2-c2cn(-c3cc(OC)ccc3OC)nn2)cc1, the Activity [1] was “inactive”.
With COc1cccc(OC)c1-n1cc(-c2ccccc2S(=O)(=O)c2ccc([N+](=O)[O-])cc2)nn1 the Activity [1] was “inactive”.
In the case of COc1ccc(S(=O)(=O)c2ccccc2-c2cn(-c3c(F)cccc3OC)nn2)cc1, the Activity [1] was “inactive”.
With COc1ccc(S(=O)(=O)c2ccccc2-c2cn(-c3c(OC)cccc3OC)nn2)cc1 the Activity [1] was “inactive”.
COc1ccccc1-n1cc(-c2ccccc2Sc2ccc(C(=O)O)cc2)nn1 was tested, and the Activity [1] was “inactive”.
COC(=O)c1ccc(Sc2ccccc2-c2cn(-c3c(F)cccc3OC)nn2)cc1 was tested, and the Activity [1] was “inactive”.
In the case of COc1ccccc1-c1nnc(-c2ccccc2Sc2ccc([N+](=O)[O-])cc2)o1, the Activity [2] was “Active” and the Activity [3] was “Active”.
With COc1cccc(F)c1-n1cc(-c2ccccc2S(=O)(=O)c2ccc([N+](=O)[O-])cc2)nn1 the Activity [1] was “inactive”.
With COc1cccc(F)c1-n1cc(-c2ccccc2S(=O)(=O)c2ccc(C(F)(F)F)cc2)nn1 the Activity [1] was “inactive”.
With COc1cccc(-n2cc(-c3ccccc3Sc3ccc([N+](=O)[O-])cc3)nn2)c1OC the inhibition [4] was “Dose-dependent effect”, the Activity [1] was “inactive” and the Activity (HeLa) was “Non-Toxic”.
With COc1ccccc1-n1cc(-c2ccccc2Sc2ccc(C(F)(F)F)cc2)nn1 the Activity [2] was “Active”, the inhibition [4] was “Dose-dependent effect” and the Activity [1] was “inactive”. The Activity (HeLa) was “Non-Toxic” and the Activity [3] was “Active”.
In the case of COc1ccc(-n2cc(-c3ccccc3Sc3ccc(C(=O)O)cc3)nn2)c(OC)c1, the Activity [1] was “inactive”.
For COc1ccc(OC)c(-n2cc(-c3ccccc3Sc3ccc([N+](=O)[O-])cc3)nn2)c1, the Activity [2] was “Active”, the inhibition [4] was “Dose-dependent effect” and the Activity [1] was “inactive”. The Activity (HeLa) was “Non-Toxic” and the Activity [3] was “Active”.
COc1cccc(F)c1-n1cc(-c2ccccc2Sc2ccc(C(F)(F)F)cc2)nn1 was tested, and the Activity [1] was “inactive”.
With COc1ccc(-n2cc(-c3ccccc3Sc3ccc(N)cc3)nn2)c(OC)c1 the Activity [1] was “inactive”.
In the case of COc1cccc(OC)c1-n1cc(-c2ccccc2Sc2ccc([N+](=O)[O-])cc2)nn1, the Activity [1] was “inactive”.
COC(=O)c1ccc(Sc2ccccc2-c2cn(-c3ccc(OC)cc3OC)nn2)cc1 was tested, and the inhibition [4] was “Dose-dependent effect”, the Activity [1] was “inactive” and the Activity (HeLa) was “Non-Toxic”.
In the case of COc1ccccc1-n1cc(-c2ccccc2S(=O)(=O)c2ccc([N+](=O)[O-])cc2)nn1, the Activity [1] was “inactive”.
COc1ccc(-n2cc(-c3ccccc3S(=O)(=O)c3ccc(C(F)(F)F)cc3)nn2)c(OC)c1 was tested, and the Activity [1] was “inactive”.
With COc1ccc(-n2cc(-c3ccccc3S(=O)(=O)c3ccc([N+](=O)[O-])cc3)nn2)c(OC)c1 the Activity [1] was “inactive”.
In the case of COc1ccc(OC)c(-n2cc(-c3ccccc3S(=O)(=O)c3ccc([N+](=O)[O-])cc3)nn2)c1, the inhibition [4] was “Dose-dependent effect”, the Activity [1] was “inactive” and the Activity (HeLa) was “Non-Toxic”.
With COc1cccc(F)c1-n1cc(-c2ccccc2S(=O)(=O)c2ccc(N)cc2)nn1 the Activity [1] was “inactive”.
In the case of COc1ccc(-n2cc(-c3ccccc3Sc3ccc(C(F)(F)F)cc3)nn2)c(OC)c1, the Activity [1] was “inactive”.
COc1ccc(Sc2ccccc2-c2cn(-c3c(F)cccc3OC)nn2)cc1 was tested, and the Activity [1] was “inactive”.
For COc1ccc(-n2cc(-c3ccccc3S(=O)(=O)c3ccc(C(=O)O)cc3)nn2)c(OC)c1, the Activity [1] was “inactive”.
For COc1ccc(Sc2ccccc2-c2cn(-c3cc(OC)ccc3OC)nn2)cc1, the Activity [1] was “inactive”.
COc1cccc(-n2cc(-c3ccccc3Sc3ccc(C(F)(F)F)cc3)nn2)c1OC was tested, and the Activity [1] was “inactive”.
With COc1ccccc1-n1cc(-c2ccccc2S(=O)(=O)c2ccc(C(=O)O)cc2)nn1 the Activity [2] was “Active”, the Activity [1] was “inactive” and the Activity [3] was “Active”.
For COC(=O)c1ccc(S(=O)(=O)c2ccccc2-c2cn(-c3c(F)cccc3OC)nn2)cc1, the Activity [1] was “inactive”.
In the case of COC(=O)c1ccc(Sc2ccccc2-c2cn(-c3c(OC)cccc3OC)nn2)cc1, the inhibition [4] was “Dose-dependent effect”, the Activity [1] was “inactive” and the Activity (HeLa) was “Non-Toxic”.
For COc1cccc(-n2cc(-c3ccccc3S(=O)(=O)c3ccc(N)cc3)nn2)c1OC, the Activity [1] was “inactive”.
In the case of COC(=O)c1ccc(S(=O)(=O)c2ccccc2-c2cn(-c3cccc(OC)c3OC)nn2)cc1, the Activity [1] was “inactive”.
In the case of COc1cccc(OC)c1-n1cc(-c2ccccc2Sc2ccc(C(=O)O)cc2)nn1, the Activity [1] was “inactive”.
For COc1ccc(S(=O)(=O)c2ccccc2-c2cn(-c3cc(OC)ccc3OC)nn2)cc1, the Activity [1] was “inactive”.
With COc1cccc(OC)c1-n1cc(-c2ccccc2Sc2ccc(C(F)(F)F)cc2)nn1 the Activity [1] was “inactive”.
For COc1ccc(S(=O)(=O)c2ccccc2-c2cn(-c3ccc(OC)cc3OC)nn2)cc1, the Activity [1] was “inactive”.
For COC(=O)c1ccc(S(=O)(=O)c2ccccc2-c2cn(-c3c(OC)cccc3OC)nn2)cc1, the Activity [1] was “inactive”.
With COc1cccc(F)c1-n1cc(-c2ccccc2Sc2ccc([N+](=O)[O-])cc2)nn1 the Activity [1] was “inactive”.
For COc1ccccc1-n1cc(-c2ccccc2Sc2ccc(N)cc2)nn1, the Activity [1] was “inactive”.
In the case of COc1ccccc1-n1cc(-c2ccccc2S(=O)(=O)c2ccc(C(F)(F)F)cc2)nn1, the Activity [1] was “inactive”.
In the case of COc1cccc(-n2cc(-c3ccccc3S(=O)(=O)c3ccc(C(=O)O)cc3)nn2)c1OC, the Activity [1] was “inactive”.
With COc1ccc(OC)c(-n2cc(-c3ccccc3Sc3ccc(C(=O)O)cc3)nn2)c1 the Activity [1] was “inactive”.
With COc1ccc(Sc2ccccc2-c2cn(-c3ccccc3OC)nn2)cc1 the Activity [1] was “inactive”.
COC(=O)c1ccc(S(=O)(=O)c2ccccc2-c2cn(-c3ccc(OC)cc3OC)nn2)cc1 was tested, and the Activity [1] was “inactive”.
In the case of COc1ccc(Sc2ccccc2-c2cn(-c3ccc(OC)cc3OC)nn2)cc1, the Activity [1] was “inactive”.
With COc1cccc(F)c1-n1cc(-c2ccccc2Sc2ccc(C(=O)O)cc2)nn1 the Activity [1] was “inactive”.
With COc1cccc(OC)c1-n1cc(-c2ccccc2S(=O)(=O)c2ccc(C(F)(F)F)cc2)nn1 the Activity [1] was “inactive”.
In the case of COC(=O)c1ccc(Sc2ccccc2-c2cn(-c3cc(OC)ccc3OC)nn2)cc1, the Activity [2] was “Active”, the Activity [1] was “inactive” and the Activity [3] was “Active”.
COc1ccc(Sc2ccccc2-c2cn(-c3c(OC)cccc3OC)nn2)cc1 was tested, and the Activity [1] was “inactive”.
For COc1cccc(OC)c1-n1cc(-c2ccccc2S(=O)(=O)c2ccc(N)cc2)nn1, the Activity [1] was “inactive”.
With COc1cccc(OC)c1-n1cc(-c2ccccc2S(=O)(=O)c2ccc(C(=O)O)cc2)nn1 the Activity [1] was “inactive”.
With COC(=O)c1ccc(S(=O)(=O)c2ccccc2-c2cn(-c3ccccc3OC)nn2)cc1 the Activity [1] was “inactive”.
With COC(=O)c1ccc(Sc2ccccc2-c2cn(-c3cccc(OC)c3OC)nn2)cc1 the inhibition [4] was “Dose-dependent effect”, the Activity [1] was “inactive” and the Activity (HeLa) was “Non-Toxic”.
In the case of COc1cccc(-n2cc(-c3ccccc3S(=O)(=O)c3ccc([N+](=O)[O-])cc3)nn2)c1OC, the Activity [1] was “inactive”.
In the case of COc1ccc(OC)c(-n2cc(-c3ccccc3Sc3ccc(N)cc3)nn2)c1, the Activity [1] was “inactive”.
For COc1ccc(OC)c(-n2cc(-c3ccccc3Sc3ccc(C(F)(F)F)cc3)nn2)c1, the Activity [1] was “inactive”.
With COc1ccccc1-n1nncc1-c1ccccc1Sc1ccc([N+](=O)[O-])cc1 the Activity [2] was “Active” and the Activity [3] was “Active”.
With COc1ccc(S(=O)(=O)c2ccccc2-c2cn(-c3cccc(OC)c3OC)nn2)cc1 the Activity [1] was “inactive”.
